Tests used:
[1] = target: T1, Leukotriene A-4 hydrolase (Homo sapiens, UniProt P09960); experiment: Inhibition of LTA4 hydrolase in human whole blood assessed as inhibition of calcium ionophore A23187-induced LTB4 production after 0.5 hrs by ELISA
T1 sequence (P09960 whole entry): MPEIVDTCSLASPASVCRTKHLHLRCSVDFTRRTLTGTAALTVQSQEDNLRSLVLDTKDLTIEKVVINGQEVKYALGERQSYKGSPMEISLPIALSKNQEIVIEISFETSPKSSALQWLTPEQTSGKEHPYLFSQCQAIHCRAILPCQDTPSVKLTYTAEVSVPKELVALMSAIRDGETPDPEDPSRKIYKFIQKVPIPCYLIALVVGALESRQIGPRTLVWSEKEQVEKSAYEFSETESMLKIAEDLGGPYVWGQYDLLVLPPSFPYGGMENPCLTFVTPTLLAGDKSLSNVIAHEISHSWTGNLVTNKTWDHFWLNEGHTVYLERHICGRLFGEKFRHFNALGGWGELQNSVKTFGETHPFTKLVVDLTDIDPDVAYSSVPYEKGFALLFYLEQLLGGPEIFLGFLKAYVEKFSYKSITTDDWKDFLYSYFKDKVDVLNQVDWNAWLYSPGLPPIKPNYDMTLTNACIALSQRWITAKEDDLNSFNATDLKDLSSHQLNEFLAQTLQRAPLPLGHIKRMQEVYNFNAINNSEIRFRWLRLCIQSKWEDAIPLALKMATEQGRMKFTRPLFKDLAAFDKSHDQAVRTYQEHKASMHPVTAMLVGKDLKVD

[2] = target: T2, Prostaglandin G/H synthase 2 (Homo sapiens, UniProt P35354); experiment: Inhibition of purified COX2 assessed as formation of oxidized TMPD during reduction og PGG2 to PGH2 preincubated for 15 mins by chromogenic assay
T2 sequence (P35354 whole entry): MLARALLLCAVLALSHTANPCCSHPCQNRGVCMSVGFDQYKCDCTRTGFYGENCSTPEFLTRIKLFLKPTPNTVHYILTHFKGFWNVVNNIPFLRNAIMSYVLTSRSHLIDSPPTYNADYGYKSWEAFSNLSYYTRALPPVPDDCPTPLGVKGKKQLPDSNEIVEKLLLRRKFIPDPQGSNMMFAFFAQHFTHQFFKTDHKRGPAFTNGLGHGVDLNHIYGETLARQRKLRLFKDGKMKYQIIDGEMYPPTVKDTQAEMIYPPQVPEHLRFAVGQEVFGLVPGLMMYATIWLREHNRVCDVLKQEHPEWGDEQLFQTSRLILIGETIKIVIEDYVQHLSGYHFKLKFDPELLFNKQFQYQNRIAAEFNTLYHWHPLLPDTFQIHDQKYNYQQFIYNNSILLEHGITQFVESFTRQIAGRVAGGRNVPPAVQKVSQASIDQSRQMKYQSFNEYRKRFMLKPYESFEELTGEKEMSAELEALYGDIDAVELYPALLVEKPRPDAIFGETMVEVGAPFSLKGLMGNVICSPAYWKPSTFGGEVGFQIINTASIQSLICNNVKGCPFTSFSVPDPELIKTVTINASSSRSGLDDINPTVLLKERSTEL

[3] = target: Prostaglandin G/H synthase 1 (Homo sapiens, UniProt P23219); experiment: Inhibition of purified COX1 assessed as formation of oxidized TMPD during reduction og PGG2 to PGH2 preincubated for 15 mins by chromogenic assay
Chain of Prostaglandin G/H synthase 1 (P23219 whole entry): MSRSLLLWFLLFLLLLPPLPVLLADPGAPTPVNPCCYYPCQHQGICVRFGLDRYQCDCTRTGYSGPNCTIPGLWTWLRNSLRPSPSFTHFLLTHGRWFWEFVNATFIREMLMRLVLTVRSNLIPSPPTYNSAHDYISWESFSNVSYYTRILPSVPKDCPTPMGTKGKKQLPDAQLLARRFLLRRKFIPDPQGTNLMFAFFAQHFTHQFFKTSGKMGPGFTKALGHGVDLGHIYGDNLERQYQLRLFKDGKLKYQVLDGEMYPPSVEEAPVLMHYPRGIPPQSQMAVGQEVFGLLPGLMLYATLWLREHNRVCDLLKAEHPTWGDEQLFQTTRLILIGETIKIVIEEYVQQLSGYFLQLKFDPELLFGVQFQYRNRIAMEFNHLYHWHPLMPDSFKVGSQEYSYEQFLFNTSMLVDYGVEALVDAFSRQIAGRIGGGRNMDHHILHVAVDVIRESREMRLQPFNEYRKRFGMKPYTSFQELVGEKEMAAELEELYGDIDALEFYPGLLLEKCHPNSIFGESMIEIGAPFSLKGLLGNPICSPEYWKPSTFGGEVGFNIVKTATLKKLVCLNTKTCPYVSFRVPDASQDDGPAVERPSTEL
How it was run: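 Purified COX-1, approx 20 units, in 100 mM Tris pH 8 with 2 mM genapol X-100 and 1 μM hematin. Compounds in DMSO (5% final) preincubated 15 min at 25 °C. TMPD then added, reaction started with arachidonic acid. Initial rate of TMPD oxidation read at 610 nm over first 36 s. Nonenzymatic oxidation without enzyme subtracted before computing percent inhibition.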

[4] = target: T2, Prostaglandin G/H synthase 2; experiment: Inhibition of COX2 in human whole blood assessed as inhibition of LPS-induced PGE2 production after 24 hrs by ELISA
[5] = target: T1, Leukotriene A-4 hydrolase; experiment: Inhibition of human LTA4 hydrolase activity assessed as LTB4 production after 15 mins by ELISA

Q: How did the IC50 [1] turn out when c1ccc(Oc2ccc(OCCN3CCCC3)cc2)cc1 was run?
A: 0.78 µM

Q: What about the IC50 [2] of the same compound?
A: > 100 µM

Q: What about the IC50 [3] of the same compound?
A: > 100 µM

Q: What about the IC50 [4] of the same compound?
A: > 100 µM

Q: With c1cnc(Oc2ccc(OCCN3CCCC3)cc2)cn1 as the compound, how does the IC50 [5] read?
A: 4.3 µM

Q: And the IC50 [1]?
A: > 100 µM

Q: What about the IC50 [2] of the same compound?
A: 61.6 µM

Q: And the IC50 [3]?
A: > 100 µM

Q: What about the IC50 [4] of the same compound?
A: > 100 µM

Q: What does the source list for Nc1cccc(Oc2ccc(OCCN3CCCC3)cc2)c1?
A: IC50 [5]: 0.69 µM; IC50 [1]: 0.97 µM; IC50 [2]: > 100 µM; IC50 [3]: > 100 µM; IC50 [4]: > 100 µM

Q: Which IC50 [5] does the source give for FC(F)(F)c1ccc(Oc2ccc(OCCN3CCCC3)cc2)cc1 here?
A: 0.39 µM

Q: What about the IC50 [1] of the same compound?
A: 2 µM

Q: What about the IC50 [2] of the same compound?
A: > 100 µM

Q: And the IC50 [3]?
A: > 100 µM

Q: And the IC50 [4]?
A: > 100 µM

Q: CS(=O)(=O)c1ccc(Oc2ccc(OCCN3CCCC3)cc2)cc1 was tested. Which IC50 [5] did it give?
A: > 100 µM

Q: What about the IC50 [1] of the same compound?
A: > 100 µM

Q: And the IC50 [2]?
A: > 100 µM

Q: What about the IC50 [3] of the same compound?
A: > 100 µM

Q: What about the IC50 [4] of the same compound?
A: > 100 µM

Q: What does the source list for CN(c1ccccc1Oc1ccc(OCCN2CCCC2)cc1)S(C)(=O)=O?
A: IC50 [5]: > 100 µM; IC50 [1]: > 100 µM; IC50 [2]: 92 µM; IC50 [3]: > 100 µM; IC50 [4]: > 100 µM

Q: Which IC50 [5] does the source give for O=[N+]([O-])c1cccc(Oc2ccc(OCCN3CCCC3)cc2)c1 here?
A: 0.47 µM

Q: What about the IC50 [1] of the same compound?
A: 1.4 µM

Q: What about the IC50 [2] of the same compound?
A: > 100 µM

Q: What about the IC50 [3] of the same compound?
A: > 100 µM

Q: And the IC50 [4]?
A: 13 µM

Q: O=[N+]([O-])c1ccc(Oc2ccc(OCCN3CCCC3)cc2)c([N+](=O)[O-])c1 was tested. Which IC50 [5] did it give?
A: > 100 µM

Q: And the IC50 [1]?
A: > 100 µM

Q: And the IC50 [2]?
A: > 100 µM

Q: And the IC50 [3]?
A: > 100 µM

Q: What about the IC50 [4] of the same compound?
A: > 100 µM

Q: For c1cc(Oc2ccc(OCCN3CCCC3)cc2)ccn1, which IC50 [5] is on record?
A: 0.58 µM

Q: What about the IC50 [1] of the same compound?
A: 0.67 µM

Q: What about the IC50 [2] of the same compound?
A: > 100 µM

Q: What about the IC50 [3] of the same compound?
A: > 100 µM

Q: What about the IC50 [4] of the same compound?
A: > 100 µM

Q: Which IC50 [5] does the source give for O=[N+]([O-])c1cccnc1Oc1ccc(OCCN2CCCC2)cc1 here?
A: 2.5 µM

Q: And the IC50 [1]?
A: 34 µM

Q: What about the IC50 [2] of the same compound?
A: > 100 µM

Q: What about the IC50 [3] of the same compound?
A: > 100 µM

Q: And the IC50 [4]?
A: > 100 µM

Q: With O=[N+]([O-])c1ccccc1Oc1ccc(OCCN2CCCC2)cc1 as the compound, how does the IC50 [5] read?
A: 0.68 µM

Q: What about the IC50 [1] of the same compound?
A: 6.9 µM

Q: What about the IC50 [2] of the same compound?
A: 7.7 µM

Q: And the IC50 [3]?
A: 61 µM

Q: What about the IC50 [4] of the same compound?
A: 8.4 µM

Q: Which results are given for Fc1ccc(Oc2ccc(OCCN3CCCC3)cc2)cc1?
A: IC50 [5]: 0.08 µM; IC50 [1]: 0.99 µM; IC50 [2]: > 100 µM; IC50 [3]: > 100 µM; IC50 [4]: > 100 µM

Q: For CS(=O)(=O)Nc1ccc([N+](=O)[O-])cc1Oc1ccccc1 [NIMESULIDE], which IC50 [5] is on record?
A: > 100 µM

Q: And the IC50 [1]?
A: > 100 µM

Q: For CS(=O)(=O)c1cccc(Oc2ccc(OCCN3CCCC3)cc2)c1, which IC50 [5] is on record?
A: > 100 µM

Q: What about the IC50 [1] of the same compound?
A: > 100 µM

Q: And the IC50 [2]?
A: > 100 µM

Q: And the IC50 [3]?
A: > 100 µM

Q: What about the IC50 [4] of the same compound?
A: > 100 µM

Q: Which results are given for O=[N+]([O-])c1ccc(Oc2ccc(OCCN3CCCC3)cc2)cc1?
A: IC50 [5]: 0.37 µM; IC50 [1]: 0.69 µM; IC50 [2]: 35.3 µM; IC50 [3]: 20.4 µM; IC50 [4]: > 100 µM

Q: Which IC50 [5] does the source give for FC(F)(F)c1cccc(Oc2ccc(OCCN3CCCC3)cc2)c1 here?
A: 0.54 µM

Q: And the IC50 [1]?
A: > 100 µM

Q: What about the IC50 [2] of the same compound?
A: > 100 µM

Q: And the IC50 [3]?
A: > 100 µM

Q: What about the IC50 [4] of the same compound?
A: > 100 µM

Q: Which IC50 [5] does the source give for CS(=O)(=O)c1ccc(Oc2ccc(OCCN3CCCC3)cc2)c([N+](=O)[O-])c1 here?
A: > 100 µM

Q: And the IC50 [1]?
A: > 100 µM

Q: And the IC50 [2]?
A: > 100 µM

Q: And the IC50 [3]?
A: > 100 µM

Q: And the IC50 [4]?
A: > 100 µM

Q: FC(F)(F)c1ccccc1Oc1ccc(OCCN2CCCC2)cc1 was tested. Which IC50 [5] did it give?
A: 0.22 µM

Q: And the IC50 [1]?
A: 0.73 µM

Q: And the IC50 [2]?
A: 41.4 µM

Q: And the IC50 [3]?
A: > 100 µM

Q: And the IC50 [4]?
A: 5 µM

Q: CS(=O)(=O)c1ccccc1Oc1ccc(OCCN2CCCC2)cc1 was tested. Which IC50 [5] did it give?
A: > 100 µM

Q: And the IC50 [1]?
A: > 100 µM

Q: And the IC50 [2]?
A: > 100 µM

Q: And the IC50 [3]?
A: > 100 µM

Q: What about the IC50 [4] of the same compound?
A: > 100 µM

Q: CS(=O)(=O)Nc1ccc(Oc2ccc(OCCN3CCCC3)cc2)cc1 was tested. Which IC50 [5] did it give?
A: 3.4 µM

Q: And the IC50 [1]?
A: 2.1 µM

Q: What about the IC50 [2] of the same compound?
A: > 100 µM

Q: And the IC50 [3]?
A: > 100 µM

Q: And the IC50 [4]?
A: > 100 µM

Q: What does the source list for Brc1ccc(Oc2ccc(OCCN3CCCC3)cc2)cc1?
A: IC50 [5]: 0.11 µM; IC50 [1]: 0.29 µM; IC50 [2]: > 100 µM; IC50 [3]: > 100 µM; IC50 [4]: 5.1 µM

Q: What does the source list for Nc1ccccc1Oc1ccc(OCCN2CCCC2)cc1?
A: IC50 [5]: 0.63 µM; IC50 [1]: 0.11 µM; IC50 [2]: > 100 µM; IC50 [3]: > 100 µM; IC50 [4]: > 100 µM

Q: For c1ccc(Oc2ccc(OCCN3CCCC3)cc2)nc1, which IC50 [5] is on record?
A: 0.77 µM

Q: What about the IC50 [1] of the same compound?
A: 0.18 µM

Q: What about the IC50 [2] of the same compound?
A: 34.4 µM

Q: And the IC50 [3]?
A: > 100 µM

Q: And the IC50 [4]?
A: > 100 µM

Q: What does the source list for Clc1ccc(Oc2ccc(OCCN3CCCC3)cc2)cc1?
A: IC50 [5]: 0.04 µM; IC50 [1]: 0.73 µM; IC50 [2]: > 100 µM; IC50 [3]: > 100 µM; IC50 [4]: 22 µM

Q: For Nc1ccc(Oc2ccc(OCCN3CCCC3)cc2)cc1, which IC50 [5] is on record?
A: 0.32 µM

Q: What about the IC50 [1] of the same compound?
A: 0.029 µM

Q: What about the IC50 [2] of the same compound?
A: 36.3 µM

Q: And the IC50 [3]?
A: 1.9 µM

Q: What about the IC50 [4] of the same compound?
A: > 100 µM

Q: With CS(=O)(=O)N(c1ccccc1Oc1ccc(OCCN2CCCC2)cc1)S(C)(=O)=O as the compound, how does the IC50 [5] read?
A: > 100 µM

Q: And the IC50 [1]?
A: > 100 µM

Q: What about the IC50 [2] of the same compound?
A: > 100 µM

Q: And the IC50 [3]?
A: > 100 µM

Q: What about the IC50 [4] of the same compound?
A: > 100 µM

Q: How did the IC50 [5] turn out when CS(=O)(=O)N(c1cccc(Oc2ccc(OCCN3CCCC3)cc2)c1)S(C)(=O)=O was run?
A: > 100 µM

Q: What about the IC50 [1] of the same compound?
A: > 100 µM

Q: What about the IC50 [2] of the same compound?
A: > 100 µM

Q: And the IC50 [3]?
A: > 100 µM

Q: And the IC50 [4]?
A: > 100 µM
